Apaf1 inhib = human Apaf-1 inhibition | 330,000 compounds, 0.71% hits | reconstituted apoptosome caspase-3 activity, DEVD-Rh110 fluorescence | inhibition, % at 20 µM | AID 489030; active = inhibition of at least 40% at 20 µM
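System: reconstituted apoptosome with Apaf-1, cytochrome c, caspase-9, procaspase-3, dATP; Signal: Rh110 fluorescence intensity; Schedule: 30 min compound preincubation, 50 min activation, room temperature; Reagent: cytochrome c trigger plus (Z-DEVD)2-Rh110 caspase-3 substrate.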
SENP1 inh = blocks the human SENP1 SUMO protease catalytic domain; recombinant SENP1 catalytic domain, CyPet-SUMO1-YPet FRET cleavage; inhibition, % at 10 µM; 360,000 compounds, 0.21% hits; AID 624204;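 active = inhibition at least 30% at 10 µM, raw YFP signal under a set limit, fluorescence ratio 0.5 to 1.5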
Target sequence (Q9P0U3 419-644 limits assumed): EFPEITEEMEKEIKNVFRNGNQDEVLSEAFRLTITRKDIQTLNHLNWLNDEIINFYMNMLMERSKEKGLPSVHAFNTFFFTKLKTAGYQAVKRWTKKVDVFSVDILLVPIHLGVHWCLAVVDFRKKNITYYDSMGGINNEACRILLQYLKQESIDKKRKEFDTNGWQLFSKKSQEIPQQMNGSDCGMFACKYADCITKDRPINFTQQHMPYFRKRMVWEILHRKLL
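Test system: human SENP1 catalytic domain; medium: Tris pH 8 buffer plus EDTA, NaCl, BME, BSA, NP40, catalase; incubation: 50 min reaction at room temperature; technique: FRET, CFP and YFP emission; controls: no-enzyme low control and enzyme-plus-DMSO high control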
SENP8 block-1 = inhibitors of human SENP8 protease. 330,000 compounds, 1.2% hits. inhibition, % at 10 µM. purified SENP8, Z-RLRGG-aminoluciferin cleavage, luminescence. Q96LD8; in the data active = inhibition above about 50%
SENP8 block-2 = inhibitors of human SENP8 protease; 360,000 compounds, 0.64% hits; AID 602440; inhibition, % at 20 µM; recombinant SENP8, Nedd8 substrate fluorescence; Q96LD8; in the data active = inhibition mostly above about 40%, no sharp cut-off; inactive = mostly below about 27%
SENP7 inh = inhibitors of human SENP7 protease. Q9BQF6. recombinant SENP7, Z-RLRGG-aminoluciferin luminescence, 40 min. inhibition, % at 5 µM. 330,000 compounds, 1.5% hits;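 active = inhibition above about 50% at the single test dose, limit read from the data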
Target sequence (Q9BQF6 706-1050 limits assumed): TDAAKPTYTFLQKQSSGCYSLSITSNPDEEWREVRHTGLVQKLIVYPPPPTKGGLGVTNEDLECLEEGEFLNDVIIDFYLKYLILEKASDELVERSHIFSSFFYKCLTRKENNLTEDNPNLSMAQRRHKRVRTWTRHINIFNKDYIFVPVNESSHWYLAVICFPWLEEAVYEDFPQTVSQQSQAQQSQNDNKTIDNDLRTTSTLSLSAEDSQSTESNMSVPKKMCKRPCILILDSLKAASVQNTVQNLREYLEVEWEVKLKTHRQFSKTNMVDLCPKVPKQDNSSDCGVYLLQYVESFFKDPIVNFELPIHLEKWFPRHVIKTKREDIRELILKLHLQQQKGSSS
SENP6 block = SENP6 protease inhibition; Q9GZR1; Recombinant SENP6 catalytic domain, aminoluciferin luminescence; inhibition, % at 10 µM; 330,000 compounds, 1.8% hits; AID 2599;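 active = inhibition above about 50% at the single tested dose, limit read from the data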
Apaf-1 inh conf = Apaf-1 inhibition, single-dose confirmed. shares compounds with Apaf1 inhib. reconstituted apoptosome, caspase-3 DEVD-Rh110 fluorescence. inhibition, % at 20 µM. 1,800 compounds, 25% hits. AID 504614;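 active = mean inhibition of at least 40% at 20 µM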
Rh110 interf inh = Rh110 signal interference in Apaf-1 inhibitor counter-screen | shares compounds with Apaf1 inhib | Rh110 fluorescence interference, quenched caspase reaction | activation (fluorescence interference), % at 20 µM | 1,800 tested, under 10 active;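 active = signal rise of 40% or more at 20 µM, treated as a fluorescence artifact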
Fluor interf inh = shows fluorescence interference in the Apaf-1 inhibitor assay format; shares compounds with Apaf1 inhib; fluorescence interference counterscreen, Apaf-1 assay format; IC50, µM; 460 tested, under 10 active; AID 588538; call rule not given here
Of the large screens only hits and unclear results are named; the others gave an inactive call (follow-up assays come after a bar, where shown); ! = a repeat was not active. Sampled rows, rich in hits. Any-hit rate of the full collection: about 2.9%.

CC(C)C[C@H]1CN(CCCC[C@H]2CNC(=O)C(=O)N2CC2CCCCC2)C(=O)C(=O)N1CCc1ccc(O)cc1	none (no result: Apaf1 inhib, SENP8 block-1, SENP7 inh, SENP6 block)
O=C(NCCO)c1ccc(Cl)c(Cl)c1	none
Cc1cc(C)c(S(=O)(=O)NCc2ccc3c(c2)cc(C)n3C)c(C)c1	Apaf1 inhib 44 | Apaf-1 inh conf inactive | Rh110 interf inh inactive
CC(=O)Nc1cccc(NC(=O)CSc2nnc(NC(=O)c3ccco3)s2)c1	none
COc1cccc2c(=O)c3cccc(N)c3[nH]c12	Apaf1 inhib 70 | Apaf-1 inh conf inactive | Rh110 interf inh inactive
Cc1cccc(C(=O)OCC(=O)N2CCCC2=O)c1[N+](=O)[O-]	none
CCCCNc1c(-c2ccc(SC3CCCCC3)cc2)nc2cnccn12	Apaf1 inhib 42 | Apaf-1 inh conf inactive | Rh110 interf inh inactive
Cc1cccc(NC(=O)CN2CCN(C(=O)c3oc4c(Cl)cccc4c3C)CC2)c1C	Apaf1 inhib 70 | Apaf-1 inh conf inactive | Rh110 interf inh inactive
CN(C)c1ccnc2c[cH-]cc12.[Fe].c1ccc(-[c-]2[c-](-c3ccccc3)[c-](-c3ccccc3)[c-](-c3ccccc3)[c-]2-c2ccccc2)cc1 (stereo unspecified)	Apaf1 inhib 47! | Apaf-1 inh conf inactive | Rh110 interf inh inactive
c1ccc2c(-c3ccc(OCCN4CCCCC4)cc3)c(-c3ccsc3)sc2c1	Apaf1 inhib 59.1 | Apaf-1 inh conf inactive | Rh110 interf inh inactive
Fc1cccc(Cc2c(-c3ccccc3)nc3c4ccccc4ccn23)c1	none (no result: Apaf1 inhib, SENP8 block-1, SENP7 inh, SENP6 block)
CCCc1ccc2oc(C(=O)NCCc3nc(C(=O)OCC)cs3)c(C)c2c1	Apaf1 inhib 40.8 | Apaf-1 inh conf inactive | Rh110 interf inh inactive
Cc1ccccc1OCc1n(CC(=O)OC2CC(C)CCC2C(C)C)c2ccccc2[n+]1C (stereo unspecified)	Apaf1 inhib 47 | Apaf-1 inh conf 48 | Rh110 interf inh inactive | Fluor interf inh inactive
CC[C@]12c3[nH]c4ccc(Cl)cc4c3CCN1C(=O)[C@@H](CC(=O)NCC13CC4CC(CC(C4)C1)C3)C[C@@H]2C(=O)N1CCN(C(=O)c2ccco2)CC1	Apaf1 inhib 44 (no result: SENP8 block-1, SENP6 block) | Apaf-1 inh conf inactive | Rh110 interf inh inactive
O=C(CC(NC(=O)OCc1ccccc1)C(=O)OCc1ccccc1)OCc1ccccc1 (stereo unspecified)	none (no result: Apaf1 inhib, SENP8 block-1, SENP7 inh, SENP6 block)
CC(=O)c1ccc(N(C)C)c2c(N(C)C)cccc12	none
CCN=c1scc(-c2ccc(F)cc2)n1/N=C/c1ccccn1	none
CCOC(=O)[C@]12CCCC=C1N(Cc1ccco1)C(=O)[C@H](CC(=O)NCC13CC4CC(CC(C4)C1)C3)C2	none (no result: Apaf1 inhib, SENP8 block-1, SENP7 inh, SENP6 block)
O=C(O)c1ccc(NC2=C(n3nnc4ccccc43)C(=O)c3ccccc3C2=O)cc1	Apaf1 inhib 73, SENP8 block-2 55 | Apaf-1 inh conf 76 | Rh110 interf inh inactive | Fluor interf inh inactive
CC(C)C[C@H](NC(=O)c1nc[nH]c1C(=O)N[C@@H](CCCCN)C(=O)OC(C)(C)C)C(=O)OC(C)(C)C	Apaf1 inhib 43 | Apaf-1 inh conf inactive | Rh110 interf inh inactive
O=C(NCC(c1ccco1)N1CCCC1)c1cccc(S(=O)(=O)Nc2ccc(Br)cc2)c1 (stereo unspecified)	Apaf1 inhib 59.4 | Apaf-1 inh conf 41.5 | Rh110 interf inh inactive | Fluor interf inh inactive
C[C@H]1CN(S(=O)C(C)(C)C)[C@H](CCO)/C1=C\c1ccccc1 (stereo partly specified)	none (no result: Apaf1 inhib, SENP8 block-1, SENP7 inh, SENP6 block)
CC(=O)N1CCN(c2ccc(NCc3ccc(-c4cccc(Cl)c4)o3)cc2)CC1	Apaf1 inhib 43 | Apaf-1 inh conf inactive | Rh110 interf inh inactive
CC1CC(C)(C)CC2(C1)NC(=O)N(CC(=O)Nc1ccc3[nH]c(=O)[nH]c3c1)C2=O (stereo unspecified)	Apaf1 inhib 44 | Apaf-1 inh conf inactive | Rh110 interf inh inactive
CC[C@@H](C)[C@H](CNC)NC[C@@H](Cc1cccc2ccccc12)NCCc1cccc(C(F)(F)F)c1	Apaf1 inhib 70 | Apaf-1 inh conf 48 | Rh110 interf inh inactive | Fluor interf inh inactive
Cc1cccc(NC(=O)c2sc3nc4c(c(-c5cccs5)c3c2N)CN(C)CC4)c1	Apaf1 inhib 49.9 | Apaf-1 inh conf inactive | Rh110 interf inh inactive
CC(C)(C)OC(=O)[C@H](Cc1ccccc1)NC(=O)c1nc[nH]c1C(=O)N[C@@H](CCCCN)C(=O)OC(C)(C)C	Apaf1 inhib 51 | Apaf-1 inh conf inactive | Rh110 interf inh inactive
CCCCOC(=O)Cn1c(=O)n(CC(=O)OCCCC)c2ccccc21	none
COc1ccc(C2C(C(=O)c3ccco3)=C(O)C(=O)N2CCCn2ccnc2)c(OC)c1 (stereo unspecified)	Apaf1 inhib 57 | Apaf-1 inh conf inactive | Rh110 interf inh inactive
O=C1C(NS(=O)(=O)c2cccs2)=C(N2CCN(c3cccc(C(F)(F)F)c3)CC2)C(=O)c2ccccc21	Apaf1 inhib 47.5, SENP8 block-2 55.9 | Apaf-1 inh conf inactive | Rh110 interf inh inactive
CCCCCCCCCCOC(=O)Cn1c(COc2ccc(OC)cc2)[n+](C)c2ccccc21	Apaf1 inhib 72 | Apaf-1 inh conf 68 | Rh110 interf inh inactive | Fluor interf inh inactive
Cc1noc(C)c1COc1ccc(C(=O)Nc2ccccc2)cc1	none
CC(=O)Nc1ccc(S(=O)(=O)NCc2ccc3c(c2)cc(C)n3C)cc1	Apaf1 inhib 51 | Apaf-1 inh conf inactive | Rh110 interf inh inactive
NC1=NC[C@H](Cc2ccccc2)N1CCc1cc(C(F)(F)F)cc(C(F)(F)F)c1	Apaf1 inhib 54 | Apaf-1 inh conf inactive | Rh110 interf inh inactive
C/C(Sc1nnc(Cc2ccccc2)o1)=C(\O)c1ccccc1	none (no result: Apaf1 inhib, SENP8 block-1, SENP7 inh, SENP6 block)
O=C(Oc1ccc(C(=S)N2CCCCC2)cc1)c1ccccc1F	none
O=C(COc1ccccc1)Nc1ccc(-c2nnc(-c3ccco3)o2)cc1	none
Cc1ccc(C(=O)O/N=C(\N)c2ccc(Br)cc2)cc1	none
Cc1ccccc1OCC(=O)O/N=C(\N)Cc1cccs1	none
COc1ccc(Cl)cc1C(=O)O/N=C(\N)c1ccc(Cl)cc1	none
CC1(C)CC(=O)c2c(-c3cccnc3)n[nH]c2C1	Apaf1 inhib 43.3 | Apaf-1 inh conf inactive | Rh110 interf inh inactive
O=C(C(=O)N1CCN(C/C=C/c2ccccc2)CC1)c1ccccc1	none (no result: Apaf1 inhib, SENP8 block-1, SENP7 inh, SENP6 block)
C/C=N/NC(=O)c1cc(Br)ccc1O	Apaf1 inhib 57 | Apaf-1 inh conf inactive | Rh110 interf inh inactive
CCCCCCCCCCOC(=O)Cn1c(COc2ccccc2)[n+](C)c2ccccc21	Apaf1 inhib 73 | Apaf-1 inh conf 72 | Rh110 interf inh inactive | Fluor interf inh inactive
NC(=O)c1cccnc1Sc1ccc(Cl)cc1	none
COc1ccc2c(c1)CCC/C2=N/OC(=O)c1ccccc1OC	none

Source: PubChem (Sanford-Burnham Center for Chemical Genomics)
